Data on 30 molecules can be found in ChEMBL document CHEMBL1817601, “6,7-Dihydro-5H-cyclopenta[d]pyrazolo[1,5-a]pyrimidines and their derivatives as novel corticotropin-releasing factor 1 receptor antagonists” (Bioorg Med Chem, 2011).

Active and inactive are the calls of the source. The rule behind the calls is not given here.

Usually IC50 stands for the concentration that gives 50% inhibition. As usually defined, the EC50 is the midpoint of the concentration-response curve. By AUC(0-inf) is commonly meant the area under the concentration-time curve extrapolated to infinity. Read a low AUC(0-inf) as less exposure. A word on the clearance: it is the volume of plasma or blood freed of the substance per unit of time. As a reminder, the half-life is how long it takes for the measured level to halve. A lower half-life goes with rapid decline. One may read the Tmax as the time from dosing to the highest level. As a reminder, the Cmax is the maximum level reached in the sampled fluid or tissue. What is called bioavailability is dose-corrected exposure relative to a reference, in per cent. A low value points to little systemic uptake.

Data set [1] addresses T1, Corticotropin-releasing factor receptor 1 (Homo sapiens, UniProt P34998).
T1 sequence (P34998 whole entry): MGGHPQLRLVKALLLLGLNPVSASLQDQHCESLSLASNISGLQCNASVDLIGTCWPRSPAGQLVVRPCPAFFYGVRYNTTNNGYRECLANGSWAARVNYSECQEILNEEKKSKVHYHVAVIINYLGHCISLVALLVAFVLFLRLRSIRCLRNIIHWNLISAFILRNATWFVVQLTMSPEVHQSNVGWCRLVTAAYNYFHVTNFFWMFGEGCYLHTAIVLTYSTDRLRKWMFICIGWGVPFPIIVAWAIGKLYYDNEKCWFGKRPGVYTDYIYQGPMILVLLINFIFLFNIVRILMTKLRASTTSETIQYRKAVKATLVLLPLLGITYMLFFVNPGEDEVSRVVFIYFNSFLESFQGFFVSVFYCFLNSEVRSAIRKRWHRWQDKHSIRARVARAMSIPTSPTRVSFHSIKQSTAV
In words: Displacement of [125I]CRF from human corticotropin-releasing factor receptor 1 expressed in CHO-K1 cells after 2 hrs by gamma counting. The format is cell-based. The procedure, abridged: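 Crude membranes prepared from CRF1-expressing CHO-K1 cells in 50 mmol/l Tris-HCl with 10 mmol/l MgCl2, 2 mmol/l EDTA and aprotinin. Membranes incubated with 0.5 nmol/l (stock) ¹²⁵I human/rat CRF and compound (1–10,000 nmol/l) for 2 h at room temperature. Reaction ended by centrifugation, pellet washed with PBS/0.01% Triton X-100. IC50 of specific binding taken from concentration–response curves.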

Data set [2] has as its target T1, Corticotropin-releasing factor receptor 1. In words: Antagonist activity at human corticotropin-releasing factor receptor 1 expressed in CHO-K1 cells assessed as inhibition of CRF-induced cAMP production after 15 mins by enzyme immunoassay. The format is functional, cell-based. The procedure, abridged: (§1)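 CHO-K1 cells expressing CRF1 seeded at 1 × 10⁴ cells/well and incubated overnight. Cells washed with F-12, then preincubated 10 min at 37 °C in F-12 with 1 mmol/l IBMX. Compound (1–10,000 nmol/l) added with medium containing 10 nmol/l CRF (stock), then 15 min at 37 °C. Cells chilled and cAMP measured by enzyme immunoassay, blank-corrected; IC50 taken from concentration–response curves.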
For orientation: Cyclic AMP is a second messenger, typically raised through Gs and lowered through Gi signalling.

Data set [3] deals with Rattus norvegicus. In words: Anxiolytic activity in swim stress-loaded Sprague-Dawley rat assessed as increase in time spent in open arms at 3 mg/kg, po after 1 hr by plus-maze test. The format is functional, organism-based. Details: dose 3 mg/kg. The method, boiled down: (§2)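 Male Sprague–Dawley rats (230–280 g) given 0.5% MC vehicle or compound orally 1 h before testing. Rats forced to swim 90 s in 22 °C water, then placed at the maze centre facing a closed arm. Behaviour video-tracked for 5 min; time in open arms and open-arm entries scored. 16 rats per group, mean ± S.E.; Dunnett test against vehicle.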

Data set [4] has as its target T2, Corticotropin-releasing factor receptor 1 (Rattus norvegicus, UniProt P35353).
T2 sequence (P35353 whole entry): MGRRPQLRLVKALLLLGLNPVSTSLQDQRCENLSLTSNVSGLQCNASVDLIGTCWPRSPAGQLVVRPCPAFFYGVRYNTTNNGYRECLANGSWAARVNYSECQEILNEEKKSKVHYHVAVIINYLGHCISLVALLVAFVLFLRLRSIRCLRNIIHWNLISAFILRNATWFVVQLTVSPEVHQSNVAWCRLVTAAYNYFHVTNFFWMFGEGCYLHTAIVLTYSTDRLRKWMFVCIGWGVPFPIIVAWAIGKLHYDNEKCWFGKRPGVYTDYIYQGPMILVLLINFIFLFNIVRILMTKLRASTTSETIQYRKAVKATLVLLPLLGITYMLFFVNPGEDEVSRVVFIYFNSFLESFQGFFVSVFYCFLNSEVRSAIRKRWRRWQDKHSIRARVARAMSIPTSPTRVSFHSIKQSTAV
In words: Antagonist activity at rat corticotropin-releasing factor receptor 1 expressed in CHO-K1 cells assessed as inhibition of CRF-induced cAMP production after 15 mins by enzyme immunoassay. The format is functional, cell-based. The method, boiled down:
as §1

In data set [5] the test system is Rattus norvegicus. In words: Anxiolytic activity in swim stress-loaded Sprague-Dawley rat assessed as increase in time spent in open arms at 10 mg/kg, po after 1 hr by plus-maze test. The format is functional, organism-based. Details: dose 10 mg/kg. The method, boiled down:
as §2

For data set [6], the target named is T2, Corticotropin-releasing factor receptor 1. In words: Displacement of [125I]CRF from corticotropin-releasing factor receptor 1 in rat brain membranes after 2 hrs by gamma counting. The format is cell membranes. Background: Loss of bound radioactivity is the signal in a displacement assay; it reports binding, not function.
The nature of data set [7]: AUC (infinity) in rat at 0.3 mg/kg, iv. The format is ADME, organism-based. Further details: time infinity, dose 0.3 mg/kg, route intravenous. The settings on record: plasma. The method, boiled down:
(§3)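 Fasted male rats (n = 4) dosed intravenously at 0.3 mg/kg. Samples ice-chilled and centrifuged to plasma, then stored at −70 °C. AUC, T1/2, Vss and CL taken from the plasma concentration time course.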

Data set [8] can be described thus: Total clearance in rat at 0.3 mg/kg, iv. The format is ADME, organism-based. Details: dose 0.3 mg/kg, route intravenous. The settings on record: in vivo. The method, boiled down: as §3
Data set [9] can be described thus: Half life in rat at 0.3 mg/kg, iv. The format is ADME, organism-based. Further details: dose 0.3 mg/kg, route intravenous. The settings on record: in vivo. The method, boiled down: as §3
Data set [10] can be described thus: Volume of distribution at steady state in rat at 0.3 mg/kg, iv. The format is ADME, organism-based. Further details: dose 0.3 mg/kg, route intravenous. The settings on record: in vivo, read-out: Vdss. The method, boiled down:
as §3

Data set [11] can be described thus: AUC (infinity) in rat at 3 mg/kg, po. The format is ADME, organism-based. Details: time infinity, dose 3 mg/kg, route oral. The settings on record: plasma. The procedure, abridged: (§4)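 Fasted male rats (n = 4) given 3 mg/kg orally in saline with 0.5% MC (w/v). Jugular vein blood (heparinized syringe) taken at 1, 2, 4, 6, 8, 24, 48, 72 h. Plasma obtained by centrifugation and stored at −70 °C. AUC, Cmax, Tmax and T1/2 derived from the plasma concentration time course.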

Data set [12] in a line: Tmax in rat at 3 mg/kg, po. The settings on record: in vivo. The format is ADME, organism-based. Details: dose 3 mg/kg, route oral. The method, boiled down:
as §4

A short description of data set [13]: Cmax in rat at 3 mg/kg, po. The format is ADME, organism-based. Further details: dose 3 mg/kg, route oral. The following applies: in vivo. The method, boiled down: as §4
A short description of data set [14]: Half life in rat at 3 mg/kg, po. The format is ADME, organism-based. Further details: dose 3 mg/kg, route oral. The settings on record: in vivo. The method, boiled down: as §4
Data set [15] is described as follows: Oral bioavailability in rat at 3 mg/kg. The following applies: in vivo. The format is ADME, organism-based.
Data set [16] can be described thus: Ratio of drug level in brain to plasma in rat at 3 mg/kg, po after 1 hr. The format is ADME, organism-based. Details: dose 3 mg/kg, route oral. The following applies: read-out: BPR.

For the molecule `CCC(CC)Nc1c2c(nc3c(-c4ccc(F)cc4C)c(C)nn13)CCC2`, in data set [1], the concentration for half-maximal inhibition (IC50) worked out at 93 nM.
Still for that read-out and setting: the figure for `CCC(CC)Nc1c2c(nc3c(-c4ccc(OC)cc4C)c(C)nn13)CCN2` is 170 nM.
Consider `CCC(CC)Nc1cc(C)nc2c(-c3ccc(OC)cc3Cl)c(C)nn12`, for which, in data set [2], the EC50 worked out at 31 nM. The molecule also registered an IC50 in data set [1] of 6 nM.
As to `CCC(CC)Nc1c2c(nc3c(-c4ccc(OC)cc4C)c(CSC)nn13)CCC2`, the IC50 in [1] was found to be 620 nM.
The same measure, in the same setting: under `CCC(CC)Nc1c2c(nc3c(-c4ccc(OC)cc4C)cnn13)CCC2` stands 240 nM.
Take `CCC(CC)Nc1c2c(nc3c(-c4ccc(OC(F)F)cc4Cl)c(C)nn13)CCC2`: the EC50 in data set [2] worked out at 200 nM. This molecule returned an IC50 in [1] of 3 nM.
`CCc1nn2c(NC(CC)CC)c3c(nc2c1-c1ccc(OC)cc1C)CCC3` gave an IC50 in data set [1] of 97 nM.
For the molecule `CCC(CC)Nc1c2c(nc3c(-c4ccc(OC)cc4Cl)c(C)nn13)CCC2` [ONO-2333MS], the result in the data set on Rattus norvegicus [3] and in the data set on Rattus norvegicus [5] was Active. Further, the EC50 in data set [4] and in data set [2] was 40 nM throughout. Further, the IC50 in data set [6] was determined as 7 nM; in data set [1], 4 nM. Also, the results for the AUC(0-inf) in [7] and in [11] were 278 ng·h/mL and 608 ng·h/mL, respectively. For the same molecule, the clearance in data set [8] was found to be 18 mL/min/kg. Moreover, the half-life in data set [9] was 4.7 h; in data set [14], 7.8 h. Also, the Vd in [10] came to 1.78 L/kg. For the same molecule, the Tmax in data set [12] is 1 h. Also, the Cmax in [13] turned out to be 87.1 ng/mL. Also, in data set [15], the bioavailability worked out at 22%. Besides, in data set [16], the Kp at 1 h is 0.4.
Turning to `CCC(CC)Nc1c2c(nc3c(-c4ccc(OC)cc4C)c(C)nn13)COC2`, the EC50 in data set [2] was found to be 75 nM. Besides, in [1], the IC50 came to 35 nM.
Take `CCC(CC)Nc1c2c(nc3c(-c4ccc(OC)cc4C)c(C)nn13)CCC2`: in data set [2], the EC50 was found to be 170 nM. In data set [1], this molecule yielded an IC50 of 37 nM.
Consider `CCC(CC)Nc1c2c(nc3c(-c4c(C)cc(OC)cc4C)c(C)nn13)CCC2`, for which the EC50 in [2] came out at 80 nM. Besides, the IC50 in [1] was 9 nM.
For `CCC(CC)Nc1c2c(nc3c(-c4ccc(OC)cc4C)c(C4CCC4)nn13)CCC2`, the IC50 in data set [1] was found to be 490 nM.
On the same count and under the same terms, the figure for `CCC(CC)Nc1c2c(nc3c(-c4ccc(OC)cc4C)c(C(F)(F)F)nn13)CCC2` is 59 nM.
Take `CCC(CC)Nc1c2c(nc3c(-c4ccc(OC(F)(F)F)cc4Cl)c(C)nn13)CCC2`: in data set [1], the IC50 was determined as 15 nM.
Consider `CCC(CC)Nc1c2c(nc3c(-c4cc(C)ccc4C)c(C)nn13)CCC2`, for which the IC50 in data set [1] was found to be 820 nM.
Same read-out and setting: the figure for `CCOc1ccc(-c2c(C)nn3c(NC(CC)CC)c4c(nc23)CCC4)c(Cl)c1` is 71 nM.
Take `CCC(CC)Nc1c2c(nc3c(-c4cc(C)c(OC)cc4C)c(C)nn13)CCC2`: in data set [2], the EC50 came out at 47 nM. Moreover, in [1], the IC50 was found to be 22 nM.
In turn, `CCC(CC)Nc1c2c(nc3c(-c4ccc(OC)cc4C)c(C)nn13)CCS2` came in with an IC50 in [1] of 80 nM.
With `CCC(CC)Nc1c2c(nc3c(-c4ccc(OC)cc4C)c(C)nn13)CCO2`, the EC50 in data set [2] was determined as 640 nM. This molecule yielded an IC50 in data set [1] of 31 nM.
For `CCC(CC)Nc1c2c(nc3c(-c4ccc(OC)cc4Cl)c(C)nn13)OCC2`, in that order: 8 nM and 84 nM.
In the same order, the values of `CCC(CC)Nc1c2c(nc3c(-c4ccc(OC)cc4Cl)c(C)nn13)CCO2` are 4 nM and 7 nM.
In data set [1], `CCC(CC)Nc1c2c(nc3c(-c4ccc(N(C)C)cc4C)c(C)nn13)CCC2` had an IC50 of 38 nM.
Same read-out and setting: under `CCC(CC)Nc1c2c(nc3c(-c4ccc(OC)cc4SC)c(C)nn13)CCC2` stands 49 nM.
As for `CCC(CC)Nc1c(C)c(C)nc2c(-c3ccc(OC)cc3Cl)c(C)nn12`, the EC50 in [2] was 100 nM. Further, in [1], the IC50 was 49 nM.
`CCC(CC)Nc1c2c(nc3c(-c4ccc(OC)c(OC)c4)c(C)nn13)CCC2` came in with an IC50 in data set [1] of 600 nM.
As to `CCC(CC)Nc1c2c(nc3c(-c4ccc(OC)cc4C)c(C)nn13)CSC2`, the EC50 in data set [2] was found to be 150 nM. Further, the IC50 in data set [1] amounted to 37 nM.
Regarding `CCC(CC)Nc1cc(C)nc2c(-c3ccc(OC)cc3C)c(C)nn12`, the IC50 in data set [2] came out at 10 nM.
For the molecule `CCC(CC)Nc1c2c(nc3c(-c4ccc(Cl)cc4Cl)c(C)nn13)CCC2`, in data set [2], the EC50 is 200 nM. In data set [1], the IC50 was found to be 37 nM.
As to `CCC(CC)Nc1c2c(nc3c(-c4ccc(C)cc4C)c(C)nn13)CCC2`, in [2], the EC50 was determined as 920 nM. Moreover, the IC50 in data set [1] is 72 nM.
For `CCC(CC)Nc1c2c(nc3c(-c4ccc(OC)cc4Cl)c(C)nn13)COC2`, in that order: 66 nM and 22 nM.
